This is an account of results in publication PMC6262783 (International Journal for Parasitology: Drugs and Drug …, 2018).

One data set relates to PRU T. gondii. Description: T. gondii growth inhibition in vitro screen, PRU-dTom strain. It counts as cell-based, Toxoplasma gondii. As to conditions: for IC50: Toxoplasma gondii, 120 h, read-out: PRU T. gondii IC50; for activity against PRU T. gondii (in words): PRU strain. An outline of the steps: (§1)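 HFF (~20,000/well) were grown to confluence, then infected with dTomato-expressing tachyzoites: RH 2000/well for 24 h, or PRU 8000/well for 48 h, at 37 °C. Medium was replaced and test compound in DMSO added at 0–100 µM in duplicate, with pyrimethamine as positive control. Fluorescence (ex 530/25, em 590/25) was read over 5 days; IC50 was the concentration halving RFU at day 5.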

Data set [1] has as its system human foreskin fibroblasts (HFF). The data set is described as follows: Mammalian cell cytotoxicity screen. The settings on record: Fibroblast, 24 h, read-out: HFF IC50. Format: cell-based. An outline of the steps: (§2)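 HFF and U-20S were kept in DMEM with 10% heat-inactivated bovine serum, 2 mM L-glutamine, penicillin/streptomycin, 10% Medium 199 and gentamicin, at 36.5 °C with 5% CO2. Confluent cells (~20,000/well plated) were treated with 0–100 µM test compound for 24 h in duplicate. Alamar Blue (0.5 mM resazurin, 4 h, 37 °C) was read at ex 530/25, em 590/25; untreated cells defined 100% viability.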

Data set [2] relates to murine macrophages (NR-9456). The data set is described as follows: Mammalian cell cytotoxicity screen. It counts as cell-based. The settings on record: Mus musculus, Macrophage, 24 h, read-out: NR-9456 IC50. An outline of the steps:
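Murine macrophages NR-9456 were maintained with added 1 mM sodium pyruvate and plated at ~20,000/well to confluence. They were exposed to 0–100 µM test compound for 24 h in duplicate. Resazurin (0.5 mM) was added for 4 h at 37 °C with 5% CO2, and fluorescence was read at ex 530/25, em 590/25. Viability was normalised to no-compound wells (100%).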

For data set [3], the system named is human osteosarcoma cells (U-20S). The data set is described as follows: Mammalian cell cytotoxicity screen. Format: cell-based. As to conditions: U2OS, 24 h, read-out: U2OS IC50. An outline of the steps:
as §2

Data set [4] concerns human embryonic kidney cells (HEK-293). The data set is described as follows: Mammalian cell cytotoxicity screen. As to conditions: HEK293, 24 h, read-out: HEK293 IC50. Format: cell-based. An outline of the steps: (§3)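 HEK-293 and HC-04 were kept in DMEM with 10% heat-inactivated bovine serum, 2 mM L-glutamine, penicillin/streptomycin and gentamicin (no Medium 199), at 36.5 °C with 5% CO2. Cells (~20,000/well) were grown to confluence, then treated with 0–100 µM test compound for 24 h in duplicate. Alamar Blue (0.5 mM resazurin, 4 h, 37 °C) was read at ex 530/25, em 590/25; viability was relative to untreated cells (100%).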

In data set [5] the test system is human liver cells (HC-04). Description: Mammalian cell cytotoxicity screen. It counts as cell-based. The settings on record: HC04, 24 h, read-out: HCO4 IC50. An outline of the steps:
as §3

Data set [6] relates to Salmonella typhimurium (TA100 strain). The data set is described as follows: Bacterial reverse mutation assay. Format: cell-based. As to conditions: 0.75 μM (ca. 3x average T. gondii IC50).
The subject of data set [7] is RH-dTom tachyzoites in pre-treated HFF cells. Description: Host cell. It counts as cell-based, Toxoplasma gondii. An outline of the steps: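 HFF were grown to confluence in 96-well plates and exposed to 10 µM test compound for 24 h at 37 °C, in triplicate. Cells were washed twice with D10 medium, then infected with RH-dTom tachyzoites. Parasite growth was followed by fluorescence for 5 days post-infection and expressed relative to control.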

Data set [8] can be described thus: Kinetic aqueous solubility by nephelometry. It counts as physicochemical. As to conditions: PBS pH 6.5, pH 6.5, aqueous buffer, kinetic from dmso stock. An outline of the steps:
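Kinetic solubility was determined by nephelometry after 30 min at room temperature. A solubility range was reported.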

Data set [9] is described as follows: Metabolic stability in human liver microsomes. It counts as in vitro ADME. An outline of the steps:
(§4)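 Test compound (1 µM) was incubated with human or mouse liver microsomes (0.4 mg/mL protein) at 37 °C. Reactions were started with an NADPH-regenerating system and quenched at 2, 30 and 60 min. Remaining compound was quantified by LCMS to derive half-life, in vitro intrinsic clearance and predicted hepatic extraction ratio.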
(In general: Liver microsomes are vesicles of endoplasmic reticulum, rich in cytochrome P450 enzymes.)

The nature of data set [10]: Metabolic stability in mouse liver microsomes. It counts as in vitro ADME. An outline of the steps:
as §4

In the next data set the test system is ME49 strain T. gondii. Description: In vivo survivorship challenge in murine model. On the set-up: species or system Toxoplasma gondii. An outline of the steps: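 Female Swiss Webster mice, 2 months old, were infected intraperitoneally with 5000 ME49 tachyzoites. Dosing started simultaneously: test compound 5 mg/kg (n = 10), pyrimethamine 5 mg/kg (n = 20) or solvent (n = 24), IP once daily for 10 days. Vehicle was 5% DMSO, 47.5% propylene glycol, 47.5% Kollisolv. Mice were weighed daily; survival was followed over 40 d by Kaplan-Meier.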

The subject of the next data set is RH T. gondii. Description: T. gondii growth inhibition in vitro screen, RH-dTom strain. Format: cell-based, Toxoplasma gondii. As to conditions: for activity against RH T. gondii (in words): primary screen. An outline of the steps:
as §1

For the next data set, the system named is RH-dTom tachyzoites. The data set is described as follows: Extracellular parasite pre-treatment assay. It counts as cell-based. The settings on record: Toxoplasma gondii, read-out: parasite growth, % of control. An outline of the steps: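 RH-dTom tachyzoites were isolated from culture and resuspended in D10 medium at 10e6/mL. They were exposed to 10 µM test compound for 4 h, then centrifuged and washed twice. Confluent HFF in 96-well plates were infected with 2000 treated tachyzoites per well. Parasite growth was read by fluorescence at 5 days post-infection and expressed relative to control.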

The target of a further data set is human albumin (Homo sapiens, UniProt P02768). Description: Chromatography-based protein binding. The settings on record: estimated by chromatographic method, human albumin column. Format: in vitro ADME. An outline of the steps: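 Plasma protein binding was estimated chromatographically on a human albumin column. Retention was correlated against a standard series of compounds with known cPPB values.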

The test system of the next data set is T. gondii. The settings on record: ref Sanford et al., 2018; cited from earlier work.

The structures appear in SMILES notation. “Also recorded” adds a separate entry of the source.

Chain of human albumin (P02768 25-609): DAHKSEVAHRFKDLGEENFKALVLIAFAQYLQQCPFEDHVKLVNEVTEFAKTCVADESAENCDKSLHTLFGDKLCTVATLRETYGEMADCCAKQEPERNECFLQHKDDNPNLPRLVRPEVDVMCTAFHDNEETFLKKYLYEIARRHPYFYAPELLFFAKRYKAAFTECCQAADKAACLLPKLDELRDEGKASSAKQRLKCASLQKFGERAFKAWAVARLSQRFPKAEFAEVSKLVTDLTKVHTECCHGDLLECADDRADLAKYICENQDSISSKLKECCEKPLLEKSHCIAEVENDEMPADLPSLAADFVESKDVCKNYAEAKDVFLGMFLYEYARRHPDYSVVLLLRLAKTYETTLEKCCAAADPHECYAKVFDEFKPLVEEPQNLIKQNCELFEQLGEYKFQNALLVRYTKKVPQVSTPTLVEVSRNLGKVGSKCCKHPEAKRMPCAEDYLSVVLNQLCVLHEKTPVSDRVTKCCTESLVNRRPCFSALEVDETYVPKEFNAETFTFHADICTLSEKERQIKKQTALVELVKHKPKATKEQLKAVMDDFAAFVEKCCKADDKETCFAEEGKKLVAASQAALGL

A word on the IC50: it is the concentration needed to halve the response being measured. For orientation: kinetic solubility means the concentration staying in solution when a stock, usually in DMSO, is diluted into the medium. As usually defined, the half-life is the time needed for the level to fall by half in the phase considered. The microsomal CLint is the rate of metabolic loss divided by the concentration. Read a high microsomal CLint as faster metabolism. In the case of `CC(C)(C)C1=CC(=NNc2ccc([N+](=O)[O-])cc2[N+](=O)[O-])C=C(C(C)(C)C)C1=O` [KGW59, 2,6-di-tert-butyl-4-(2-(2,4-dinitrophenyl)hydrazineylidene)cyclohexa-2,5-dien-1-one], the IC50 in the data set on PRU T. gondii was 1.4 µM; in [1] it was above 100 µM; in data set [2], above 100 µM; in data set [3] it was above 100 µM; in data set [4], above 100 µM; in [5] it was above 100 µM. In addition, the “Ames Assay” value in data set [6] is recorded as “neither compound was mutagenic; also recorded: Negative”. For the same compound, in data set [7] (Toxoplasma gondii, HFF, read-out: parasite growth, % of control), the activity at 10 µM turned out to be 30.2%. The compound also registered a solubility (kinetic) at 30 min in data set [8] below 1.6 µg/mL. The “Predicted EH” value was 0.38 in data set [9] and 0.50 in [10]. Further, the half-life at 1 μM was 1.85 h in data set [9] and 0.617 h in data set [10]. For the same compound, the figures for the intrinsic metabolic clearance (microsomal CLint) at 1 μM in [9] and in [10] were 16 µL/min/mg and 46 µL/min/mg, respectively. In addition, in the data set on ME49 strain T. gondii, the “survivorship (in words)” value is given as “significantly increased survivorship”.

Regarding `CC(C)(C)C1=CC(=NNC(=O)c2ccccc2)C=C(C(C)(C)C)C1=O` [KGW15, N'-(3,5-di-tert-butyl-4-oxocyclohexa-2,5-dien-1-ylidene)benzohydrazide], in data set [1], the IC50 is above 100 µM.

As to `CC(C)(C)C1=CC(=NNC(=O)C2CCCCC2)C=C(C(C)(C)C)C1=O` [KGW66, N'-(3,5-di-tert-butyl-4-oxocyclohexa-2,5-dien-1-ylidene)cyclohexanecarbohydrazide], the “activity against RH T. gondii (in words)” value with RH T. gondii (RH strain) is listed as “abolished activity”.

On to `CC(C)(C)C1=CC(=NNC(=O)c2ccc(O)cc2)C=C(C(C)(C)C)C1=O` [KGW43, N'-(3,5-di-tert-butyl-4-oxocyclohexa-2,5-dien-1-ylidene)-4-hydroxybenzohydrazide], for which the IC50 in data set [1] is above 100 µM.

Regarding `CC(C)(C)C1=CC(=NNC(=O)c2ccc(C#N)cc2)C=C(C(C)(C)C)C1=O` [KGW54, 4-cyano-N'-(3,5-di-tert-butyl-4-oxocyclohexa-2,5-dien-1-ylidene)benzohydrazide], the half-inhibitory concentration (IC50) in the data set with RH T. gondii (read-out: RH T. gondii IC50, RH-dTom tachyzoites in HFF, fluorescence, day 5) is 1.2 µM; in the data set with PRU T. gondii, 2.2 µM; in data set [1], above 100 µM.

For `CC(C)(C)C1=CC(=NNC(=O)c2ccc([N+](=O)[O-])cc2)C=C(C(C)(C)C)C1=O` [KGW44, N'-(3,5-di-tert-butyl-4-oxocyclohexa-2,5-dien-1-ylidene)-4-nitrobenzohydrazide], the IC50 is 0.99 µM with PRU T. gondii; above 100 µM in data set [1]; above 100 µM in [2]; above 100 µM in data set [3]; above 100 µM in data set [4]; above 100 µM in data set [5]. In [6], the “Ames Assay” value was “neither compound was mutagenic; also recorded: Negative”. Further, in data set [7] (HFF pre-treated 10 μM 24 h, washed, then infected, 5 days post-infection), the “parasite growth, % of control” value was “no significant change in growth”. Besides, the activity at 10 µM in the data set on RH-dTom tachyzoites is 60.3%. Also, the “cPPB (% Bound)” value on human albumin was 84.3 % Bound. For the same compound, in [8], the solubility (kinetic) at 30 min is below 1.6 µg/mL. Also, the “Predicted EH” value in data set [9] is recorded as 0.45. In addition, the half-life at 1 μM in data set [9] was 1.38 h; in data set [10], 0.15 h. Further, the intrinsic clearance (microsomal CLint) at 1 μM in data set [9] worked out at 21 µL/min/mg; in data set [10] it was 99 µL/min/mg.

Consider `NNC(=O)c1ccncc1` [isoniazid], for which the “activity against T. gondii in vitro (in words)” value in the data set on T. gondii is “inactive”.

For the compound `CC1(C)CC(=NNC(=O)c2ccncc2)CC(C)(C)C1=O` [KGW73, N'-(3,3,5,5-tetramethyl-4-oxocyclohexylidene)isonicotinohydrazide], the “activity against RH T. gondii (in words)” value with RH T. gondii (RH strain) was “inactive”. Besides, in data set [1], the 50% inhibitory concentration (IC50) was above 100 µM.

As to `CCOc1ccc(C(=O)NN=C2C=C(C(C)(C)C)C(=O)C(C(C)(C)C)=C2)cc1` [KGW64, N'-(3,5-di-tert-butyl-4-oxocyclohexa-2,5-dien-1-ylidene)-4-ethoxybenzohydrazide], the “activity against PRU T. gondii (in words)” value in the data set with PRU T. gondii is “only weakly active”.

On to `Cc1ccc(C(=O)NN=C2C=C(C(C)(C)C)C(=O)C(C(C)(C)C)=C2)cc1` [KGW42, N'-(3,5-di-tert-butyl-4-oxocyclohexa-2,5-dien-1-ylidene)-4-methylbenzohydrazide], for which, in [1], the half-maximal inhibitory concentration (IC50) is above 100 µM.

For the compound `CC(C)(C)C1=CC(=NNC(=O)c2c[nH]cn2)C=C(C(C)(C)C)C1=O` [KGW45, N'-(3,5-di-tert-butyl-4-oxocyclohexa-2,5-dien-1-ylidene)-1H-imidazole-4-carbohydrazide], the “activity against RH T. gondii (in words)” value with RH T. gondii (RH strain) was “significantly weakened”. Besides, the IC50 in [1] is above 100 µM.

Take `Cc1ccc(C(=O)ON=C2C=C(C(C)(C)C)C(=O)C(C(C)(C)C)=C2)cc1` [KGW72, 2,6-di-tert-butyl-4-(((4-methylbenzoyl)oxy)imino)cyclohexa-2,5-dien-1-one]: the “reduction of potency relative to KG8” value in the data set with RH T. gondii (RH strain) was 6 fold. Further, the half-inhibitory concentration (IC50) in [1] was above 100 µM.

On to `CC(C)(C)C1=CC(=NNC(=O)c2cccnc2)C=C(C(C)(C)C)C1=O` [KGW65, N'-(3,5-di-tert-butyl-4-oxocyclohexa-2,5-dien-1-ylidene)nicotinohydrazide], for which, in the data set on PRU T. gondii, the “activity against PRU T. gondii (in words)” value was “completely inactive”.
